Measurements: ChEMBL document CHEMBL3872265, “Structure-activity relationship of the inhibitory effects of flavonoids on nitric oxide production in RAW264.7 cells” (Bioorg Med Chem, 2017)

Key:
[1] = test system: RAW264.7; test: Inhibition of LPS/INF-gamma-stimulated nitric oxide production in mouse RAW264.7 cells measured after 16 hrs; type: functional, cell-based; details: RAW264.7, 16 h
Outline: (§1)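 RAW264.7 murine macrophages were co-stimulated with LPS (100 ng/mL) plus IFN-γ (0.33 ng/mL) in the presence of test compound. Nitrite released into the medium was quantified by the Griess method as a measure of NO. Cell viability was read in parallel with AlamarBlue reagent.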

[2] = test system: Peritoneal macrophage; test: Inhibition of LPS-stimulated nitric oxide production in ddy mouse peritoneal macrophages measured after 20 hrs by Greiss method; type: functional
[3] = Cytotoxicity against LPS/INF-gamma-stimulated mouse RAW264.7 cells assessed as cell viability at 100 uM by alamar blue assay relative to control; type: toxicity; details: LPS/INF-gamma-stimulated RAW264.7 cells, read-out: Activity; outline: as §1
[4] = test system: RAW264.7; test: Inhibition of LPS/INF-gamma-stimulated nitric oxide production in mouse RAW264.7 cells by Greiss method; type: functional, cell-based; outline: as §1
[5] = test system: RAW264.7; test: Inhibition of LPS-stimulated nitric oxide production in mouse RAW264.7 cells by Greiss method; type: functional, cell-based
Outline: (§2)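 This variant stimulated RAW264.7 murine macrophages with LPS alone, without IFN-γ, in the presence of test compound. Released nitrite was measured by the Griess method to quantify NO production. Cell viability was assessed with AlamarBlue reagent.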

[6] = Cytotoxicity against LPS-stimulated mouse RAW264.7 cells assessed as cell viability at 100 uM by alamar blue assay relative to control; type: toxicity; details: LPS-stimulated RAW264.7 cells, read-out: Activity; outline: as §2

SMILES | IC50 [1] [µM] | IC50 [2] [µM] | further results
O=C1C[C@@H](c2cc(O)cc(O)c2)Oc2cc(O)cc(O)c21 | 12 | – | –
O=c1cc(-c2ccc(O)cc2)oc2cc(O)ccc12 | – | 14 | –
O=c1cc(-c2ccc(O)c(O)c2)oc2cc(O)ccc12 | – | 26 | –
COc1c(O)cc([C@H]2Oc3cc(O)ccc3C(=O)[C@@H]2O)cc1O | > 100 | – | –
O=C1C[C@@H](c2cc(O)c(O)c(O)c2)Oc2cc(O)ccc21 | > 100 | – | –
COc1cc(-c2cc(=O)c3c(O)cc(O)cc3o2)cc(O)c1OC | – | – | viability at 100 µM [3]: 96%; IC50 [4]: 18.2 µM; IC50 [5]: 6.9 µM; viability at 100 µM [6]: 106%
COc1c(O)cc(-c2oc3cc(O)ccc3c(=O)c2O)cc1O | 14 | – | –
COc1cc(-c2oc3cc(O)ccc3c(=O)c2O)cc(OC)c1O | 63 | – | –
COc1c(O)cc(-c2cc(=O)c3c(O)cc(O)cc3o2)cc1O | – | – | viability at 100 µM [3]: 119%; IC50 [4]: 59.3 µM; IC50 [5]: 37 µM; viability at 100 µM [6]: 112%
COc1cc([C@H]2Oc3cc(O)ccc3C(=O)[C@@H]2O)cc(OC)c1O | > 100 | – | –
O=C1c2ccc(O)cc2O[C@H](c2cc(O)c(O)c(O)c2)[C@H]1O | > 100 | – | –
COc1ccc(-c2cc(=O)c3c(O)cc(O)cc3o2)cc1OC | – | – | viability at 100 µM [3]: 109%; IC50 [4]: 17 µM; IC50 [5]: 5 µM; viability at 100 µM [6]: 112%
COc1ccc(-c2cc(=O)c3c(O)cc(O)cc3o2)cc1 [ACACETIN] | – | – | viability at 100 µM [3]: 115%; IC50 [4]: 53.7 µM; IC50 [5]: 27.7 µM; viability at 100 µM [6]: 99%
O=c1cc(-c2ccc(O)cc2)oc2cc(O)cc(O)c12 [APIGENIN] | 14 | 7.7 | –
O=C1c2c(O)cc(O)cc2O[C@H](c2ccc(O)cc2)[C@H]1O [DIHYDROKAEMPFEROL] | > 100 | – | –
COc1ccc(-c2cc(=O)c3c(O)cc(O)cc3o2)cc1O [DIOSMETIN] | – | 8.9 | IC50 [4]: 32.2 µM; IC50 [5]: 16.7 µM
O=C1C[C@@H](c2ccc(O)c(O)c2)Oc2cc(O)cc(O)c21 [ERIODICTYOL] | – | > 100 | –
O=c1c(O)c(-c2ccc(O)cc2)oc2cc(O)cc(O)c12 [KAEMPFEROL] | 15 | 29 | viability at 100 µM [3]: 138%; IC50 [4]: 17 µM; IC50 [5]: 13.4 µM; viability at 100 µM [6]: 141%
O=C1C[C@@H](c2ccc(O)cc2)Oc2cc(O)ccc21 [LIQUIRTIGENIN] | – | 85 | –
O=c1cc(-c2ccc(O)c(O)c2)oc2cc(O)cc(O)c12 [LUTEOLIN] | – | 20 | –
COc1c(O)cc(-c2oc3cc(O)cc(O)c3c(=O)c2O)cc1O [MEARNSETIN] | – | 84 | –
O=c1c(O)c(-c2cc(O)c(O)c(O)c2)oc2cc(O)cc(O)c12 [MYRICETIN] | – | 99 | –
O=C1C[C@@H](c2ccc(O)cc2)Oc2cc(O)cc(O)c21 [NARINGENIN] | 60 | – | –
O=c1c(O)c(-c2ccc(O)c(O)c2)oc2cc(O)cc(O)c12 [QUERCETIN] | – | 36 | –
O=c1c(O)c(-c2cc(O)c(O)c(O)c2)oc2cc(O)ccc12 [ROBINETIN] | 42 | – | –
COc1ccc(-c2oc3cc(O)cc(O)c3c(=O)c2O)cc1O [TAMARIXETIN] | – | 25 | –
COc1cc(-c2cc(=O)c3c(O)cc(O)cc3o2)cc(OC)c1O [TRICIN] | 8 | – | –
